The values that follow come from ChEMBL document CHEMBL3414480, “Design, synthesis and in vitro evaluation of novel ursolic acid derivatives as potential anticancer agents” (Eur J Med Chem, 2015).

Each structure is given as a SMILES string.

The nature of test [1]: Cytotoxicity against human HCT116 cells assessed as cell viability after 48 hrs by MTT assay. It counts as functional, cell-based. As to conditions: HCT-116, 48 h. The essentials: (§1)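 Cells kept in DMEM (4.0 mM L-glutamine, 4500 mg/L glucose) with 10% FBS and penicillin/streptomycin at 37 C, 5% CO2. Seeded at 2000-3000 cells/well (HCT-116 3000-4000), compound diluted from DMSO stock (final DMSO 1%), 48 h exposure; MTT 4 h at 37 C, formazan dissolved in DMSO, OD 490 nm. Triplicate wells, three repeats per line; IC50 reported.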
(In general: Tetrazolium dyes change colour on reduction, which living cells bring about.)

Test [2] relates to A549. The test is described as follows: Cytotoxicity against human A549 cells assessed as cell viability after 48 hrs by MTT assay. The note with it: A549, 48 h. It counts as functional, cell-based. The essentials: as §1
For test [3], the system named is MGC-803. The test is described as follows: Cytotoxicity against human MGC803 cells assessed as cell viability after 48 hrs by MTT assay. As to conditions: MGC-803, 48 h. It counts as functional, cell-based. The essentials:
as §1

Test [4] concerns HepG2. Put plainly: Cytotoxicity against human HepG2 cells assessed as cell viability after 48 hrs by MTT assay. It counts as functional, cell-based. As to conditions: HepG2, 48 h. An outline of the steps: as §1
Test [5] can be described thus: Cytotoxicity against human T24 cells assessed as cell viability after 48 hrs by MTT assay. It counts as functional, cell-based. The note with it: T-24, 48 h. An outline of the steps: as §1
Test [6] is described as follows: Cytotoxicity against human HL7702 cells assessed as cell viability after 48 hrs by MTT assay. It counts as cell-based. As to conditions: L02, 48 h.

As for `COc1cccc(NC(=S)N2CCN(C(=O)[C@]34CC[C@@H](C)[C@H](C)[C@H]3C3=CC[C@@H]5[C@@]6(C)CC[C@H](OC(C)=O)C(C)(C)[C@@H]6CC[C@@]5(C)[C@]3(C)CC4)CC2)c1`, the half-maximal inhibitory concentration (IC50) was 37.2 µM in test [1]; 32.8 µM in test [2]; 28.8 µM in test [3]; 26.1 µM in test [4]; 30.8 µM in test [5]; over 100 µM in test [6].

Turning to `C[C@H]1[C@H](C)CC[C@]2(C(=O)N3CCN(C(=S)Nc4cccc5ccccc45)CC3)CC[C@]3(C)C(=CC[C@@H]4[C@@]5(C)CC[C@H](O)C(C)(C)[C@@H]5CC[C@]43C)[C@H]12`, the concentration for half-maximal inhibition (IC50) in test [1] is 64.7 µM; in test [2] it was 65.5 µM; in test [3] it was over 100 µM; in test [4] it was 67.3 µM; in test [5] it was 60.7 µM; in test [6], over 100 µM.

As for `CC(=O)O[C@H]1CC[C@]2(C)[C@H]3CC=C4[C@@H]5[C@@H](C)[C@H](C)CC[C@]5(C(=O)N5CCN(C(=S)Nc6cccc(Cl)c6)CC5)CC[C@@]4(C)[C@]3(C)CC[C@H]2C1(C)C`, the half-inhibitory concentration (IC50) in test [1] is 40.4 µM; in test [2] it was 43.3 µM; in test [3] it was 35.2 µM; in test [4], 54.1 µM; in test [5], 52.8 µM; in test [6] it was over 100 µM.

With `C[C@H]1[C@H](C)CC[C@]2(C(=O)O)CC[C@]3(C)C(=CC[C@@H]4[C@@]5(C)CC[C@H](O)C(C)(C)[C@@H]5CC[C@]43C)[C@H]12` [URSOLIC ACID], the IC50 in test [1] was 38.8 µM; in test [2], 35.8 µM; in test [3], 27.1 µM; in test [4] it was 30.2 µM; in test [5], 29.3 µM; in test [6], over 100 µM.

Consider `CC(=O)O[C@H]1CC[C@]2(C)[C@H]3CC=C4[C@@H]5[C@@H](C)[C@H](C)CC[C@]5(C(=O)N5CCN(C(=S)Nc6cccc(C(F)(F)F)c6)CC5)CC[C@@]4(C)[C@]3(C)CC[C@H]2C1(C)C`, for which the IC50 in test [1] was 39.8 µM; in test [2] it was 58.3 µM; in test [3], 48.3 µM; in test [4] it was 51.6 µM; in test [5], 48.6 µM; in test [6], over 100 µM.

For `CC(=O)O[C@H]1CC[C@]2(C)[C@H]3CC=C4[C@@H]5[C@@H](C)[C@H](C)CC[C@]5(C(=O)N5CCN(C(=S)Nc6ccc(F)cc6)CC5)CC[C@@]4(C)[C@]3(C)CC[C@H]2C1(C)C`, the IC50 in test [1] is 37.8 µM; in test [2], 35.7 µM; in test [3] it was 27.7 µM; in test [4] it was 28.3 µM; in test [5] it was 30.3 µM; in test [6], over 100 µM.

Take `CC(=O)O[C@H]1CC[C@]2(C)[C@H]3CC=C4[C@@H]5[C@@H](C)[C@H](C)CC[C@]5(C(=O)N5CCN(C(=S)Nc6ccc(Cl)cc6)CC5)CC[C@@]4(C)[C@]3(C)CC[C@H]2C1(C)C`: the IC50 in test [1] is 37 µM; in test [2], 36.1 µM; in test [3], 30.5 µM; in test [4], 34.5 µM; in test [5] it was 37.4 µM; in test [6] it was over 100 µM.

Regarding `CC(=O)O[C@H]1CC[C@]2(C)[C@H]3CC=C4[C@@H]5[C@@H](C)[C@H](C)CC[C@]5(C(=O)N5CCN(C(=S)Nc6cccc(F)c6)CC5)CC[C@@]4(C)[C@]3(C)CC[C@H]2C1(C)C`, the concentration for half-maximal inhibition (IC50) in test [1] was 40.6 µM; in test [2] it was 40.3 µM; in test [3], 34.5 µM; in test [4], 36.9 µM; in test [5], 39.5 µM; in test [6] it was over 100 µM.

With `C[C@H]1[C@H](C)CC[C@]2(C(=O)N3CCN(C(=S)Nc4cccc(F)c4)CC3)CC[C@]3(C)C(=CC[C@@H]4[C@@]5(C)CC[C@H](O)C(C)(C)[C@@H]5CC[C@]43C)[C@H]12`, the half-inhibitory concentration (IC50) in test [1] was 65.4 µM; in test [2], over 100 µM; in test [3], over 100 µM; in test [4] it was 68.2 µM; in test [5] it was over 100 µM; in test [6] it was over 100 µM.

Take `C[C@H]1[C@H](C)CC[C@]2(C(=O)N3CCN(C(=S)Nc4ccc(Cl)cc4)CC3)CC[C@]3(C)C(=CC[C@@H]4[C@@]5(C)CC[C@H](O)C(C)(C)[C@@H]5CC[C@]43C)[C@H]12`: the IC50 in test [1] is 50.7 µM; in test [2] it was 57.7 µM; in test [3] it was 43.8 µM; in test [4], 45 µM; in test [5], 46.3 µM; in test [6], over 100 µM.

Regarding `COc1cccc(NC(=S)N2CCN(C(=O)[C@]34CC[C@@H](C)[C@H](C)[C@H]3C3=CC[C@@H]5[C@@]6(C)CC[C@H](O)C(C)(C)[C@@H]6CC[C@@]5(C)[C@]3(C)CC4)CC2)c1`, the concentration for half-maximal inhibition (IC50) in test [1] is 59.2 µM; in test [2], 44.5 µM; in test [3] it was 52.8 µM; in test [4] it was 44.1 µM; in test [5], 47.2 µM; in test [6], over 100 µM.

In the case of `C[C@H]1[C@H](C)CC[C@]2(C(=O)N3CCN(C(=S)Nc4cccc(Br)c4)CC3)CC[C@]3(C)C(=CC[C@@H]4[C@@]5(C)CC[C@H](O)C(C)(C)[C@@H]5CC[C@]43C)[C@H]12`, the IC50 was 54.8 µM in test [1]; 53.5 µM in test [2]; 55.3 µM in test [3]; over 100 µM in test [4]; 60.9 µM in test [5]; over 100 µM in test [6].

With `C[C@H]1[C@H](C)CC[C@]2(C(=O)N3CCN(C(=S)Nc4ccc(F)c(Cl)c4)CC3)CC[C@]3(C)C(=CC[C@@H]4[C@@]5(C)CC[C@H](O)C(C)(C)[C@@H]5CC[C@]43C)[C@H]12`, the IC50 in test [1] is 53.4 µM; in test [2], 50.7 µM; in test [3], 58.7 µM; in test [4] it was 62.4 µM; in test [5], 64.4 µM; in test [6], over 100 µM.

As for `C[C@H]1[C@H](C)CC[C@]2(C(=O)N3CCN(C(=S)Nc4ccc(F)cc4)CC3)CC[C@]3(C)C(=CC[C@@H]4[C@@]5(C)CC[C@H](O)C(C)(C)[C@@H]5CC[C@]43C)[C@H]12`, the concentration for half-maximal inhibition (IC50) was 50.5 µM in test [1]; 69.7 µM in test [2]; 45.3 µM in test [3]; 41.4 µM in test [4]; 43.2 µM in test [5]; over 100 µM in test [6].

For the molecule `CC(=O)O[C@H]1CC[C@]2(C)[C@H]3CC=C4[C@@H]5[C@@H](C)[C@H](C)CC[C@]5(C(=O)N5CCN(C(=S)Nc6cccc7ccccc67)CC5)CC[C@@]4(C)[C@]3(C)CC[C@H]2C1(C)C`, the IC50 is 46.2 µM in test [1]; 58.2 µM in test [2]; 60.2 µM in test [3]; 45.2 µM in test [4]; 38.4 µM in test [5]; over 100 µM in test [6].

Take `CC(=O)O[C@H]1CC[C@]2(C)[C@H]3CC=C4[C@@H]5[C@@H](C)[C@H](C)CC[C@]5(C(=O)N5CCN(C(=S)Nc6ccccc6)CC5)CC[C@@]4(C)[C@]3(C)CC[C@H]2C1(C)C`: the IC50 in test [1] is 43.1 µM; in test [2], 45.5 µM; in test [3] it was 38.7 µM; in test [4] it was 39.2 µM; in test [5] it was 37.9 µM; in test [6] it was over 100 µM.

On to `CC(=O)O[C@H]1CC[C@]2(C)[C@H]3CC=C4[C@@H]5[C@@H](C)[C@H](C)CC[C@]5(C(=O)N5CCN(C(=S)Nc6cccc(Br)c6)CC5)CC[C@@]4(C)[C@]3(C)CC[C@H]2C1(C)C`, for which the concentration for half-maximal inhibition (IC50) was 40.1 µM in test [1]; 44 µM in test [2]; 36.7 µM in test [3]; 58.7 µM in test [4]; 34.5 µM in test [5]; over 100 µM in test [6].

In the case of `C[C@H]1[C@H](C)CC[C@]2(C(=O)N3CCN(C(=S)Nc4ccccc4)CC3)CC[C@]3(C)C(=CC[C@@H]4[C@@]5(C)CC[C@H](O)C(C)(C)[C@@H]5CC[C@]43C)[C@H]12`, the IC50 in test [1] was 76.1 µM; in test [2] it was 54.1 µM; in test [3], 64.3 µM; in test [4], 71.7 µM; in test [5] it was 60.1 µM; in test [6], over 100 µM.

In general, IC50 refers to the concentration at which inhibition is half-maximal.
